Measurements from PubChem BioAssay AID2545 (The Scripps Research Institute Molecular Screening Center, 2010).
Active and inactive are the calls of the source.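 Rule for the calls: active = inhibition at or above 75%; inactive = inhibition below 75%.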

The compounds below were run against NADPH oxidase 1 (Homo sapiens) (UniProt Q9Y5S8) (assay: reconstituted NOX1 ROS output inhibition – cell-based, HEK/293, percent inhibition, luminescence, orthogonal assay for NOX1 inhibitor project, late-stage follow-up (AID 2545)). Settings: NOX1-transfected HEK293, luminol ROS chemiluminescence; at 100 µM; stronger effect = higher value.
Sequence of NADPH oxidase 1 (Homo sapiens) (Q9Y5S8 whole entry, looked up): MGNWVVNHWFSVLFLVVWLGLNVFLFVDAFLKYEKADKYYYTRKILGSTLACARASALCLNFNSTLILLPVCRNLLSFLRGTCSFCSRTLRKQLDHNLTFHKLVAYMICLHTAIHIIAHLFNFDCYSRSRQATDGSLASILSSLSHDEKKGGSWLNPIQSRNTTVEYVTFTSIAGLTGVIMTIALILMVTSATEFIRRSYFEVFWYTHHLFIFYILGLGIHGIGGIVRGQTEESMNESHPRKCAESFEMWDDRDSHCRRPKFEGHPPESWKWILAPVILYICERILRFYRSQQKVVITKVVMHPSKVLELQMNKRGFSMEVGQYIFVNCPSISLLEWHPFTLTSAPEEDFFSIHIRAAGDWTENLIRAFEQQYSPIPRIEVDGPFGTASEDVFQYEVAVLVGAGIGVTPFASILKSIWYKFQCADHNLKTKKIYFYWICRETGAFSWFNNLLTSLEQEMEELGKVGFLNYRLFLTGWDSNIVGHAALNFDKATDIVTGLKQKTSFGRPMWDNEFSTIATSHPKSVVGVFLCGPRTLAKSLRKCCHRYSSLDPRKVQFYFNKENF
Procedure, shortened: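 System: HEK293 cells transiently coexpressing Myc-tagged Nox1, NoxO1, NoxA1, constitutively active Rac1 Q61L; Doses: single nominal concentration of 100 µM per compound; Times: compounds added 16 h post-transfection, 2 h before luminol/peroxidase; Signal: luminol chemiluminescence of intracellular ROS; Measure: percent inhibition of NOX1-driven ROS luminescence signal; Replication: single well per compound.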

inhibition | Structure (SMILES)
-43.1% (inactive) | CC(C)(C)c1csc(NNC(=O)c2ccc(Cl)cc2)n1
-55.4% (inactive) | O=c1[nH]nc(N2CCSCC2)[nH]1
1.35% (inactive) | CC(=O)Oc1ccc(OC(C)=O)c2c1[C@@H]1C=C[C@H]2CC1
99.9% | Cc1cc(Cl)ccc1NC(=S)NNC(=S)Nc1ccc(F)cc1
-62.4% (inactive) | S=C(NNc1nccc(-c2cccnc2)n1)Nc1ccccc1
121% | CN(C)c1ccc(NC(=O)Nc2ccc(OCc3ccccc3)cc2)cc1
-15.1% (inactive) | Nc1nc(Nc2ccccc2)n[nH]1
83.4% | O=C(N/N=C/c1ccc(O)cc1)N/N=C/c1ccc(O)cc1
-0.39% (inactive) | O=c1[nH]c2ccsc2c(=O)n1CCO
-10.4% (inactive) | NS(=O)(=O)c1ccc(NNC(=O)c2c(F)cccc2Cl)cc1
-18.5% (inactive) | COc1ccc(N(C)CC(=O)O)c(C(=O)O)c1
9.5% (inactive) | COCCCNC(=S)NNC(=S)Nc1ccccc1
104% | CC1(C)CC(Nc2ccc(Nc3ccccc3)cc2)CC(C)(C)N1
1.45% (inactive) | ON/C=N/c1nnc(C(F)(F)F)s1
-0.65% (inactive) | Cc1cc(S(=O)(=O)NNc2ncnc3c2cnn3C)c(C)cc1Cl
52% (inactive) | O=c1c(Cl)c2oc3ccccc3nc-2c2ccccc12
79.5% | c1ccc2c(c1)Nc1nc3ccccc3nc1N2
58.9% (inactive) | Cn1cnc(S(=O)(=O)Nc2ccc(N3CCCCC3)cc2)c1
46.4% (inactive) | COc1cc2ncnc(NNC(=O)c3cccs3)c2cc1OC
5.79% (inactive) | O=C(NNc1c([N+](=O)[O-])cc(C(F)(F)F)cc1[N+](=O)[O-])c1ccco1
54.6% (inactive) | O=C(NNc1c([N+](=O)[O-])cc(C(F)(F)F)cc1[N+](=O)[O-])c1ccccc1-n1cccc1

inhibition | Structure (SMILES)
100% | COc1ccc(Cl)cc1NC(=O)Nc1ccc(N(C)C)cc1
40.4% (inactive) | O=C(Oc1ccccc1N1CCOCC1)c1cccs1
26.1% (inactive) | Nc1nc(NCc2ccccc2OC(F)(F)F)n[nH]1
-23.5% (inactive) | Cc1cc(C(=O)NNc2cc(Cl)ccc2Cl)no1
106% | COc1cccc(NC(=S)NNC(=S)NC2CC3CCC2C3)c1 (stereo unspecified)
63.6% (inactive) | COc1ccccc1NNC(=O)c1cc(C(C)(C)C)nn1Cc1ccccc1
-55.4% (inactive) | Cc1noc(C)c1C(=O)Nc1ccc(N2CCOCC2)nc1N1CCOCC1
24.8% (inactive) | Nc1nc(NCc2ccccn2)n[nH]1
-84% (inactive) | COc1cccc(NC(=S)NNc2ccc([N+](=O)[O-])cc2)c1
-18.6% (inactive) | CC(C)C(=O)NNc1nc2c(c(=O)n(C)c(=O)n2C)n1Cc1ccc(Cl)cc1
5.12% (inactive) | Cc1cc(Br)c(NC(=S)NNc2ccccc2)c(Br)c1
-50.4% (inactive) | COc1ccc(OC(=O)c2ccc3ncccc3c2)cc1
100% | CN(C)c1ccc(/C=N/Nc2c(Cl)cncc2Cl)cc1
108% | COc1cc(-c2nc(-c3ccccc3)c(-c3ccccc3)[nH]2)ccc1O
57.6% (inactive) | O=C(Oc1ccccc1N1CCCCC1)c1sc2ccccc2c1Cl
-55.7% (inactive) | Cn1nc(-c2ccccc2)c(O)c(N=Nc2ccccc2)c1=O
2.42% (inactive) | CCOC(=O)C1=C(Nc2ccc(OC(C)=O)cc2)C(=O)N(C(C)(C)C)C1
2.15% (inactive) | Nc1nc(NCc2c(Cl)cccc2Oc2ccccc2)n[nH]1
49.4% (inactive) | Cc1nc(C(F)(F)F)c(C(=O)NNc2ncc(C(F)(F)F)cc2Cl)s1
107% | FC(F)(F)c1ccc2c(c1)Nc1ccccc1S2
